Assay results taken from ChEMBL document CHEMBL4014266, “Anti-Neurodegenerative Biflavonoid Glycosides from Impatiens balsamina” (J Nat Prod, 2017).

What was measured:
BT-549 = experiment: Cytotoxicity against human BT549 cells after 48 hrs by SRB assay; type: functional, cell-based; details: BT-549, 48 h
How it was run: (§1)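 Quantitative staining of cellular protein with sulforhodamine B across human tumour lines A549, SK-OV-3, SK-MEL-2 and Bt549; IC50 derived. Etoposide served as positive control.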

[1] = Cytotoxicity against mouse BV2 cells assessed as cell viability at 20 uM after 24 hrs by MTT assay relative to control; type: cell-based, BV-2; details: read-out: Activity
How it was run: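 BV-2 cells seeded at 4 × 10^4 cells/well, treated with 20 μM compound; viability read by MTT and expressed as percent. Mean ± SD of three independent experiments.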

C6 = experiment: Neuroprotective activity in rat C6 cells assessed as NGF secretion at 20 uM after 24 hrs by ELISA relative to control; type: functional
How it was run: (§2)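 C6 cells seeded at 1 × 10^5 cells/well; after 1 d switched to serum-free DMEM with 20 μM compound for 24 h. NGF in conditioned medium measured by ELISA as percent of untreated control (100%); viability by MTT as percent. 6-shogaol as positive control.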

[2] = Cytotoxicity against rat C6 cells assessed as cell viability at 20 uM after 24 hrs by MTT assay relative to control; type: cell-based; details: read-out: Activity; how it was run: as §2
SK-OV-3 = experiment: Cytotoxicity against human SKOV3 cells after 48 hrs by SRB assay; type: functional, cell-based; details: SK-OV-3, 48 h; how it was run: as §1
SK-MEL-2 = experiment: Cytotoxicity against human SK-MEL-2 cells after 48 hrs by SRB assay; type: functional, cell-based; details: SK-MEL-2, 48 h; how it was run: as §1
A549 = experiment: Cytotoxicity against human A549 cells after 48 hrs by SRB assay; type: functional, cell-based; details: A549, 48 h; how it was run: as §1
BV-2 = experiment: Antiinflammatory activity in mouse BV2 cells assessed as inhibition of LPS-induced nitrite production after 24 hrs by Griess assay; type: functional, cell-based; details: BV-2, 24 h
How it was run: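 BV-2 microglia seeded at 4 × 10^4 cells/well, exposed to graded doses of compounds with LPS stimulation. Nitrite quantified against a sodium nitrite standard curve; IC50 taken as the concentration giving 50% inhibition of NO production. L-NMMA as positive control. Mean ± SD of three independent experiments.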

IC50 (BV-2)	Compound	IC50 (BT-549)	viability at 24 h, 20 µM [1]	Activity (C6)	viability at 24 h, 20 µM [2]	IC50 (SK-OV-3)	IC50 (SK-MEL-2)	IC50 (A549)
31 µM	C[C@@H]1O[C@@H](OC[C@H]2O[C@@H](Oc3c(-c4ccc(O)cc4)oc4c([C@]56O[C@@]5(c5ccc(O)cc5)Oc5cc(O)cc(O)c5C6=O)c(O)cc(O)c4c3=O)[C@H](O)[C@@H](O)[C@@H]2O)[C@H](O)[C@H](O)[C@H]1O	> 10 µM	100%	74.27%	109%	> 10 µM	> 10 µM	> 10 µM
39.2 µM	C[C@@H]1O[C@@H](OC[C@H]2O[C@@H](Oc3c(-c4ccc(O)cc4)oc4c([C@@]56O[C@]5(c5ccc(O)cc5)Oc5cc(O)cc(O)c5C6=O)c(O)cc(O)c4c3=O)[C@H](O)[C@@H](O)[C@@H]2O)[C@H](O)[C@H](O)[C@H]1O	> 10 µM	99.9%	88.36%	102%	> 10 µM	> 10 µM	> 10 µM
80.4 µM	O=c1c(O[C@@H]2O[C@H](CO)[C@@H](O)[C@@H](O)[C@H]2O)c(-c2ccc(O)cc2)oc2cc(O)cc(O)c12	> 10 µM	97.5%	83.79%	105%	> 10 µM	> 10 µM	> 10 µM
56.9 µM	O=C1c2c(O)cc(O)cc2O[C@]2(c3ccc(O)cc3)O[C@]12c1c(O)cc(O)c2c(=O)c(O[C@@H]3O[C@H](CO)[C@@H](O)[C@H](O)[C@H]3O)c(-c3ccc(O)cc3)oc12	> 10 µM	104%	90.12%	107%	> 10 µM	> 10 µM	> 10 µM
33.3 µM	O=C1c2c(O)cc(O)cc2O[C@@]2(c3ccc(O)cc3)O[C@@]12c1c(O)cc(O)c2c(=O)c(O[C@@H]3O[C@H](CO)[C@@H](O)[C@H](O)[C@H]3O)c(-c3ccc(O)cc3)oc12	> 10 µM	110%	121.42%	113%	> 10 µM	> 10 µM	> 10 µM
31.7 µM	C[C@@H]1O[C@@H](O[C@H]2[C@H](Oc3c(-c4ccc(O)cc4)oc4cc(O)cc(O)c4c3=O)O[C@H](CO)[C@@H](O)[C@@H]2O)[C@H](O)[C@H](O)[C@H]1O	> 10 µM	103%	123.31%	102%	> 10 µM	> 10 µM	> 10 µM
32.7 µM	O=C1c2c(O)cc(O)cc2O[C@H](c2cc(O)c(O)c(O)c2)[C@H]1O [AMPELOPSIN]	> 10 µM	97%	172.04%	110%	> 10 µM	> 10 µM	> 10 µM
23.5 µM	O=c1c(O[C@@H]2O[C@H](CO)[C@@H](O)[C@H](O)[C@H]2O)c(-c2ccc(O)cc2)oc2cc(O)cc(O)c12 [ASTRAGALIN]	> 10 µM	97.5%	114.67%	115%	> 10 µM	> 10 µM	> 10 µM
	COc1cc([C@@H]2c3cc4c(cc3[C@@H](O[C@@H]3O[C@@H]5CO[C@@H](C)O[C@H]5[C@H](O)[C@H]3O)[C@H]3COC(=O)[C@H]23)OCO4)cc(OC)c1O [ETOPOSIDE]	1.24 µM				1.95 µM	1.1 µM	0.92 µM
55.6 µM	O=c1c(O[C@@H]2O[C@H](CO)[C@@H](O)[C@H](O)[C@H]2O)c(-c2ccc(O)c(O)c2)oc2cc(O)cc(O)c12 [ISOQUERCETIN]	> 10 µM	95.6%	98.67%	107%	> 10 µM	> 10 µM	> 10 µM
8.86 µM	O=c1c(O)c(-c2ccc(O)cc2)oc2cc(O)cc(O)c12 [KAEMPFEROL]	> 10 µM	119%	115.98%	97.2%	> 10 µM	> 10 µM	> 10 µM
44.4 µM	C[C@@H]1O[C@@H](OC[C@H]2O[C@@H](Oc3c(-c4ccc(O)cc4)oc4cc(O)cc(O)c4c3=O)[C@H](O)[C@@H](O)[C@@H]2O)[C@H](O)[C@H](O)[C@H]1O [NICOTIFLOROSIDE]	> 10 µM	97.9%	97.59%	99.6%	> 10 µM	> 10 µM	> 10 µM
24.3 µM	C[C@@H]1O[C@@H](OC[C@H]2O[C@@H](Oc3c(-c4ccc(O)c(O)c4)oc4cc(O)cc(O)c4c3=O)[C@H](O)[C@@H](O)[C@@H]2O)[C@H](O)[C@H](O)[C@H]1O [RUTIN]	> 10 µM	99.2%	108.27%	113%	> 10 µM	> 10 µM	> 10 µM
	CCCCC/C=C/C(=O)CCc1ccc(O)c(OC)c1 [SHOGAOL]			143.74%	104%			
21.2 µM	CNC(=N)NCCC[C@H](N)C(=O)O [TILARGININE]		120%					

Compound	IC50 (BV-2)	IC50 (BT-549)	viability at 24 h, 20 µM [1]	Activity (C6)	viability at 24 h, 20 µM [2]	IC50 (SK-OV-3)	IC50 (SK-MEL-2)	IC50 (A549)
O=c1c(O)c(-c2ccc(O)c(O)c2)oc2cc(O)cc(O)c12 [QUERCETIN]	19.1 µM	> 10 µM	101%	118.77%	103%	> 10 µM	> 10 µM	> 10 µM
